Measurements reported in ChEMBL document CHEMBL3774311, “Synthesis and in vitro antitumour activity of tiazofurin analogues with nitrogen functionalities at the C-2' position” (Eur J Med Chem, 2016).

Columns and labels:
[1] = system: K562; experiment: Induction of apoptosis in human K562 cells assessed as late apoptotic cells after 72 hrs by annexin V-FITC/propidium iodide staining based flow cytometry (reference value: 5.24%); type: functional
Summary of the method: (§1)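 K562 cells treated 24 or 72 h, double-stained with Annexin V-FITC/PI and analysed by flow cytometry to give percentages of live, apoptotic and necrotic cells; apoptotic and necrotic responses expressed as specific apoptosis or specific necrosis (%).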

[2] = system: K562; experiment: Induction of apoptosis in human K562 cells assessed as necrotic cells after 72 hrs by annexin V-FITC/propidium iodide staining based flow cytometry (reference value: 7.23%); type: functional; summary of the method: as §1
[3] = system: K562; experiment: Induction of specific necrosis in human K562 cells after 24 hrs by annexin V-FITC/propidium iodide staining based flow cytometry; type: functional; parameters: concentration or dose not given beside the values; summary of the method: as §1
[4] = system: K562; experiment: Induction of apoptosis in human K562 cells assessed as late apoptotic cells after 24 hrs by annexin V-FITC/propidium iodide staining based flow cytometry (reference value: 4.58%); type: functional; summary of the method: as §1
[5] = system: K562; experiment: Induction of apoptosis in human K562 cells assessed as Bcl2 protein level after 24 hrs by Western blotting method (reference value: 22.81%); type: functional
[6] = system: K562; experiment: Induction of apoptosis in human K562 cells assessed as Bax protein level after 24 hrs by Western blotting method (reference value: 16.13%); type: functional
[7] = system: Raji; experiment: Antiproliferative activity against human Raji cells after 72 hrs by MTT assay; type: functional, cell-based
Summary of the method: (§2)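 Human tumour lines and MRC-5 foetal lung fibroblasts (normal-cell comparator) exposed to compounds for 72 h; viability read by standard MTT assay. IC50 taken as concentration inhibiting growth by 50% versus untreated control; means of three independent experiments, coefficients of variation under 10%.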

[8] = system: K562; experiment: Induction of apoptosis in human K562 cells assessed as early apoptotic cells after 24 hrs by annexin V-FITC/propidium iodide staining based flow cytometry (reference value: 8.09%); type: functional; summary of the method: as §1
[9] = system: K562; experiment: Induction of apoptosis in human K562 cells assessed as caspase 3 level after 72 hrs by Western blotting method (reference value: 17.05%); type: functional
[10] = system: K562; experiment: Induction of apoptosis in human K562 cells assessed as cleaved PARP level after 24 hrs by Western blotting method (reference value: 36.17%); type: functional
[11] = system: K562; experiment: Induction of apoptosis in human K562 cells assessed as necrotic cells after 24 hrs by annexin V-FITC/propidium iodide staining based flow cytometry (reference value: 1.50%); type: functional; summary of the method: as §1
[12] = system: K562; experiment: Induction of apoptosis in human K562 cells assessed as early apoptotic cells after 72 hrs by annexin V-FITC/propidium iodide staining based flow cytometry (reference value: 3.22%); type: functional; summary of the method: as §1
[13] = system: K562; experiment: Induction of cell cycle arrest in human K562 cells assessed as accumulation at G0/G1 phase after 72 hrs by propidium iodide staining-based flow cytometry (reference value: 45.92%); type: functional
Summary of the method: (§3)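 Exponentially growing K562 cells treated 24 or 72 h; cells stained with propidium iodide and cell-cycle distribution (sub-G1, G0/G1, S, G2/M, %) measured by flow cytometry; untreated cells as control.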

[14] = system: K562; experiment: Induction of cell cycle arrest in human K562 cells assessed as accumulation at S phase after 24 hrs by propidium iodide staining-based flow cytometry (reference value: 48.38%); type: functional; summary of the method: as §3
[15] = Antiproliferative activity against human HL60 cells after 72 hrs by MTT assay; type: functional, cell-based, HL-60; summary of the method: as §2
[16] = system: K562; experiment: Induction of specific apoptosis in human K562 cells after 72 hrs by annexin V-FITC/propidium iodide staining based flow cytometry; type: functional; parameters: concentration or dose not given beside the values; summary of the method: as §1
[17] = system: HeLa; experiment: Antiproliferative activity against human HeLa cells after 72 hrs by MTT assay; type: functional, cell-based; summary of the method: as §2
[18] = system: K562; experiment: Induction of apoptosis in human K562 cells assessed as Bax protein level after 72 hrs by Western blotting method (reference value: 32.81%); type: functional
[19] = system: K562; experiment: Induction of apoptosis in human K562 cells assessed as Bcl2 protein level after 72 hrs by Western blotting method (reference value: 7.90%); type: functional
[20] = system: K562; experiment: Antiproliferative activity against human K562 cells after 72 hrs by MTT assay; type: functional, cell-based; summary of the method: as §2
[21] = system: K562; experiment: Induction of cell cycle arrest in human K562 cells assessed as accumulation at S phase after 72 hrs by propidium iodide staining-based flow cytometry (reference value: 35.73%); type: functional; summary of the method: as §3
[22] = system: K562; experiment: Induction of cell cycle arrest in human K562 cells assessed as accumulation at G0/G1 phase after 24 hrs by propidium iodide staining-based flow cytometry (reference value: 36.28%); type: functional; summary of the method: as §3
[23] = system: K562; experiment: Induction of cell cycle arrest in human K562 cells assessed as accumulation at Sub-G1 phase after 72 hrs by propidium iodide staining-based flow cytometry (reference value: 3.04%); type: functional; summary of the method: as §3
[24] = system: K562; experiment: Induction of cell cycle arrest in human K562 cells assessed as accumulation at G2/M phase after 72 hrs by propidium iodide staining-based flow cytometry (reference value: 15.31%); type: functional; summary of the method: as §3
[25] = system: K562; experiment: Induction of cell cycle arrest in human K562 cells assessed as accumulation at G2/M phase after 24 hrs by propidium iodide staining-based flow cytometry (reference value: 14.29%); type: functional; summary of the method: as §3
[26] = system: K562; experiment: Induction of apoptosis in human K562 cells assessed as living cells after 24 hrs by annexin V-FITC/propidium iodide staining based flow cytometry (reference value: 85.85%); type: functional; summary of the method: as §1
[27] = system: K562; experiment: Induction of apoptosis in human K562 cells assessed as cleaved PARP level after 72 hrs by Western blotting method (reference value: 18.36%); type: functional
[28] = system: K562; experiment: Induction of specific necrosis in human K562 cells after 72 hrs by annexin V-FITC/propidium iodide staining based flow cytometry; type: functional; parameters: concentration or dose not given beside the values; summary of the method: as §1
[29] = system: K562; experiment: Induction of specific apoptosis in human K562 cells after 24 hrs by annexin V-FITC/propidium iodide staining based flow cytometry; type: functional; parameters: concentration or dose not given beside the values; summary of the method: as §1
[30] = system: K562; experiment: Induction of apoptosis in human K562 cells assessed as living cells after 72 hrs by annexin V-FITC/propidium iodide staining based flow cytometry (reference value: 84.31%); type: functional; summary of the method: as §1
[31] = system: K562; experiment: Induction of apoptosis in human K562 cells assessed as caspase 3 level after 24 hrs by Western blotting method (reference value: 42.77%); type: functional
[32] = system: K562; experiment: Induction of cell cycle arrest in human K562 cells assessed as accumulation at Sub-G1 phase after 24 hrs by propidium iodide staining-based flow cytometry (reference value: 1.05%); type: functional; summary of the method: as §3
[33] = system: MCF7; experiment: Antiproliferative activity against human MCF7 cells after 72 hrs by MTT assay; type: functional, cell-based; details: MCF7, 72 h; summary of the method: as §2
[34] = system: MRC5; experiment: Cytotoxicity against human MRC5 cells after 72 hrs by MTT assay; type: cell-based; details: MRC5, 72 h; summary of the method: as §2
[35] = system: HT-29; experiment: Antiproliferative activity against human HT-29 cells after 72 hrs by MTT assay; type: functional, cell-based; details: HT-29, 72 h; summary of the method: as §2
[36] = system: Jurkat; experiment: Antiproliferative activity against human Jurkat cells after 72 hrs by MTT assay; type: functional, cell-based; summary of the method: as §2

SMILES	Activity [1]	Activity [2]	Activity [3]	Activity [4]	Activity [5]	Activity [6]	Activity [8]	Activity [9]	Activity [10]	Activity [11]	Activity [12]	Activity [13]	Activity [14]	Activity [16]	Activity [18]	Activity [19]	Activity [21]	Activity [22]	Activity [23]	Activity [24]	further results
Cl.NC(=O)c1csc([C@@H]2O[C@H](CO)[C@@H](O)[C@H]2N)n1	66.3%	6.88%	3.6%	7.67%	16.22%	2.16%	8.99%	11.52%	66.48%	5.11%	22.33%	44.32%	47.22%	30.26%	81.99%	14.5%	33.29%	35.02%	11.13%	11.26%	IC50 ([7]; raji): 9.28 µM; IC50 ([15]; hl-60): 0.02 µM; IC50 ([17]; hela): > 100 µM; IC50 ([20]; k562): > 100 µM; Activity [25]: 15.16%; Activity [26]: 78.24%; Activity [27]: 24.41%; Activity [28]: 6.22%; Activity [29]: 10.71%; Activity [30]: 4.53%; Activity [31]: 16.6%; Activity [32]: 2.61%
[N-]=[N+]=N[C@@H]1[C@H](O)[C@@H](CO)O[C@H]1c1nc(C(N)=O)cs1	74.34%	5.99%	-0.82%	4.8%	31.53%	12.4%	10.94%	34.23%	103.8%	0.69%	16.67%	42.24%	42.8%	38.06%	85.6%	17.3%	35.04%	42.67%	10.9%	11.82%	IC50 ([7]; Homo sapiens, Raji, 72 h): > 100 µM; IC50 [33]: 0.004 µM; IC50 [34]: > 100 µM; IC50 ([15]; Homo sapiens, HL-60, 72 h): > 100 µM; IC50 [35]: > 100 µM; IC50 ([17]; Homo sapiens, HeLa, 72 h): 4.08 µM; IC50 [36]: > 100 µM; IC50 ([20]; Homo sapiens, K562, 72 h): 0.31 µM; Activity [25]: 11.6%; Activity [26]: 83.58%; Activity [27]: 70.23%; Activity [28]: 5.33%; Activity [29]: 10.73%; Activity [30]: 3%; Activity [31]: 47.06%; Activity [32]: 2.93%
CC(=O)N[C@@H]1[C@H](O)[C@@H](CO)O[C@H]1c1nc(C(N)=O)cs1	62.01%	25.03%	5.88%	12.48%	63.4%	18.43%	5.03%	93.75%	95.59%	7.39%	5.93%	48.09%	45.03%	43.6%	98.81%	37.09%	31.42%	43.07%	11.17%	9.32%	IC50 ([7]; Homo sapiens, Raji, 72 h): 14.7 µM; IC50 [33]: 3.92 µM; IC50 [34]: 5.26 µM; IC50 ([15]; Homo sapiens, HL-60, 72 h): > 100 µM; IC50 [35]: > 100 µM; IC50 ([17]; Homo sapiens, HeLa, 72 h): > 100 µM; IC50 [36]: > 100 µM; IC50 ([20]; Homo sapiens, K562, 72 h): > 100 µM; Activity [25]: 8.21%; Activity [26]: 75.11%; Activity [27]: 33.66%; Activity [28]: 24.55%; Activity [29]: 12.6%; Activity [30]: 7.05%; Activity [31]: 90.45%; Activity [32]: 3.71%
NC(=O)c1csc([C@@H]2O[C@H](CO)[C@@H](O)[C@H]2O)n1 [TIAZOFURIN]	15.58%	13.76%	3.76%	11.58%	16.16%	37.25%	3.79%	15.38%	57.93%	5.27%	29.42%	35.66%	53.16%	13.71%	111.01%	27.2%	33.62%	37.08%	24.99%	5.74%	IC50 [33]: 1.78 µM; IC50 ([15]; Homo sapiens, HL-60, 72 h): 0.19 µM; IC50 ([20]; Homo sapiens, K562, 72 h): 1.89 µM; Activity [25]: 7.55%; Activity [26]: 79.36%; Activity [27]: 44.51%; Activity [28]: 10.71%; Activity [29]: -0.34%; Activity [30]: 41.24%; Activity [31]: 47.68%; Activity [32]: 2.22%
